Compounds with a hit are over-represented: about 3.5% of the library has one in this group of screens.
RGS4 block = human RGS4 inhibition; P49798; HEK293 M3R/RGS4 inducible, Fluo-4 calcium flux; active compounds read high; triggered by carbachol at its EC20; B-score at 10 µM; 310,000 compounds, 0.45% hits;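 active means B-score, a plate-corrected calcium signal, over three deviations above library mean, with baseline fluorescence within five deviations of library mean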;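 further: RGS4 expression induced by doxycycline in cells with stable M3 receptor; B-score is computed from the integrated fluorescence ratio over baseline after carbachol; higher B-score means a larger calcium signal and so more RGS4 inhibition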
Target sequence (P49798 whole entry, looked up): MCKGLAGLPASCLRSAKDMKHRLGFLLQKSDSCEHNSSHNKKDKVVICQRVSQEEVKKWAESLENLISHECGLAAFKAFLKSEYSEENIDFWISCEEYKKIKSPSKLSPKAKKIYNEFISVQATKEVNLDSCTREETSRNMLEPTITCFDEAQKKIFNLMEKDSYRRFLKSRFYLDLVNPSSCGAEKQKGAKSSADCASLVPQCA
MrgX1 ag = human MrgX1 receptor agonism, primary screen | Q96LB2 | MrgX1-HEK293 cells, Fluo-4 calcium fluorescence, agonist mode; active compounds read high | B-score at 10 µM | 310,000 compounds, 0.44% hits | AID 588627;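 active means calcium response B-score plate-corrected fluorescence ratio at least 3 library SD, with starting fluorescence B-score inside 5 SD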
Target sequence (Q96LB2 whole entry, looked up): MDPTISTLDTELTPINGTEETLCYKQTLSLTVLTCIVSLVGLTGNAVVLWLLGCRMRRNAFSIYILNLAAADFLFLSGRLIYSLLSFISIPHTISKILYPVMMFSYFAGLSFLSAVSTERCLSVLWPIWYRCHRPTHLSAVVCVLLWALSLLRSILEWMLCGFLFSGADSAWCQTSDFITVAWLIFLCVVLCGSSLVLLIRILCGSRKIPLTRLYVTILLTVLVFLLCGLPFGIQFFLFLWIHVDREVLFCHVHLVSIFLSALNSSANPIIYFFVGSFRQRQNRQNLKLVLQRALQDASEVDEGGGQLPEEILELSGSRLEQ
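System: HEK293 cells stably expressing human MrgX1 receptor; Dosing: test compound in the initial addition of three; Schedule: overnight plating, then 30 min 37 °C plus 30 min room-temperature dye loading; Detection: kinetic calcium dye fluorescence, Fluo-4 NW; Controls: per-plate positive and negative controls for Z′ factor.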
MrgX1 allo act = allosterically activates human MrgX1 receptor signaling; MrgX1-HEK293, Fluo-4 calcium flux, FDSS; active compounds read high; 310,000 compounds, 0.63% hits; Q96LB2; B-score at 10 µM;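 active means plate-corrected calcium response at least 3 library SD above typical, normal starting fluorescence, not activating the receptor alone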;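 further: compound read alongside a low EC10 to EC30 dose of BAM8-22 agonist; peak minus trough fluorescence over baseline measured at the second addition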
MrgX1 antagonist = antagonists of human MrgX1 receptor; Q96LB2; MRGX1-HEK293 calcium flux, Fluo-4, BAM8-22 antagonism; active compounds read low; B-score at 10 µM; 310,000 compounds, 1.3% hits;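 active means calcium-response B-score plate-corrected more than 3 library SD below zero, starting fluorescence within 5 deviations, no agonist response on first addition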;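 further: peak minus trough fluorescence over baseline after final BAM8-22 challenge near maximal dose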
RGS4 pot = RGS4 potentiation or activation | HEK293 M3R/inducible RGS4, carbachol calcium flux Fluo4; active compounds read low | 310,000 compounds, 0.92% hits | B-score at 10 µM | AID 463111;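 active means B-score of the integrated calcium signal more than 4 SD below the library mean, with starting fluorescence not abnormally high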;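 further: negative B-score means reduced calcium response which marks RGS4 activation or potentiation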
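test system = M3R-expressing HEK293 line, RGS4 induced by doxycycline | probe or stimulus = carbachol at ECmax as muscarinic agonist stimulus | timing = dye loading 30 min 37 °C, buffer rest 30 min RT | signal = calcium dye Fluo4 fluorescence | evaluation = B score from integrated fluorescence ratio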
An asterisk follows results filed as active.

Results for COc1ccc(C=C2C(=O)c3ccccc3C2=O)cc1O ?
RGS4 block: inactive; MrgX1 ag: inactive; MrgX1 allo act: inactive; MrgX1 antagonist: inactive; RGS4 pot: inactive

What do the screens show for `CCCCNC(=S)NNC(=O)c1cccnc1`?
RGS4 block: inactive; MrgX1 ag: inactive; MrgX1 allo act: inactive; MrgX1 antagonist: inactive; RGS4 pot: inactive

Results for COCCCNCCOc1ccc(C)cc1[N+](=O)[O-] ?
RGS4 block: inactive; MrgX1 ag: inactive; MrgX1 allo act: inactive; MrgX1 antagonist: -4.9*; RGS4 pot: inactive

How did Cc1ccc(CSc2nnc(SCC(=O)N/N=C/c3ccc(C(=O)O)cc3)s2)cc1 do in these assays?
RGS4 block: inactive; MrgX1 ag: inactive; MrgX1 allo act: inactive; MrgX1 antagonist: -5.2*; RGS4 pot: inactive

What do the screens show for `c1ccc(-n2nnnc2Cc2nnnn2-c2ccccc2)cc1`?
RGS4 block: inactive; MrgX1 ag: inactive; MrgX1 allo act: inactive; MrgX1 antagonist: inactive; RGS4 pot: inactive

Results for Cc1cc(C)cc(N(CCC#N)C(=O)COC(=O)c2ccccc2SCC(=O)N2CCCC2)c1 ?
RGS4 block: inactive; MrgX1 ag: inactive; MrgX1 allo act: inactive; MrgX1 antagonist: inactive; RGS4 pot: -7.1*

Results for CCc1sc(C(=O)Nc2ncccc2O)cc1C ?
RGS4 block: inactive; MrgX1 ag: inactive; MrgX1 allo act: inactive; MrgX1 antagonist: inactive; RGS4 pot: inactive

How did CCOC(=O)N1CCN(/C=C(\C#N)c2nc3ccccc3s2)CC1 do in these assays?
RGS4 block: inactive; MrgX1 ag: inactive; MrgX1 allo act: inactive; MrgX1 antagonist: -7.1*; RGS4 pot: inactive

What do the screens show for `O=C(C1CCC(Cn2c(=S)[nH]c3ccccc3c2=O)CC1)N1CCOCC1` (stereo unspecified)?
RGS4 block: inactive; MrgX1 ag: inactive; MrgX1 allo act: inactive; MrgX1 antagonist: inactive; RGS4 pot: inactive

Results for O=S(=O)(Nc1ccc2c(c1)nc1n2CCN(Cc2ccccc2)C1)c1ccccc1 ?
RGS4 block: inactive; MrgX1 ag: inactive; MrgX1 allo act: inactive; MrgX1 antagonist: inactive; RGS4 pot: inactive

Results for CCN(CCCNC(=O)CCCCn1c(=O)[nH]c2ccccc2c1=O)c1ccccc1 ?
RGS4 block: inactive; MrgX1 ag: inactive; MrgX1 allo act: inactive; MrgX1 antagonist: -5*; RGS4 pot: inactive

Results for COc1ccc(CN(C)C(=O)c2ccccc2Sc2ccccc2C#N)c(OC)c1 ?
RGS4 block: inactive; MrgX1 ag: inactive; MrgX1 allo act: inactive; MrgX1 antagonist: inactive; RGS4 pot: inactive

How did Cc1ccc(NC(=O)COC(=O)/C=C/c2c(C)nn(-c3ccc(F)cc3)c2Cl)cc1F do in these assays?
RGS4 block: inactive; MrgX1 ag: inactive; MrgX1 allo act: inactive; MrgX1 antagonist: -5.4*; RGS4 pot: inactive

Results for CCCN(CC(=O)Nc1ccc(C(N)=O)cc1)CC(=O)Nc1ccc(F)c(F)c1F ?
RGS4 block: inactive; MrgX1 ag: inactive; MrgX1 allo act: inactive; MrgX1 antagonist: inactive; RGS4 pot: inactive

Results for c1ccc(-c2cn3nc4c(nc3n2)CCCC4)cc1 ?
RGS4 block: inactive; MrgX1 ag: inactive; MrgX1 allo act: inactive; MrgX1 antagonist: inactive; RGS4 pot: -7*

Results for O=C1CC(c2ccc(Cl)cc2)CC(O)=C1C=NCc1ccc(Cl)c(Cl)c1 (stereo unspecified) ?
RGS4 block: inactive; MrgX1 ag: inactive; MrgX1 allo act: inactive; MrgX1 antagonist: inactive; RGS4 pot: -8*

What do the screens show for `COc1ccccc1OCCOCCOc1ccc(C)cc1[N+](=O)[O-]`?
RGS4 block: inactive; MrgX1 ag: inactive; MrgX1 allo act: inactive; MrgX1 antagonist: -7*; RGS4 pot: inactive

How did CC(=O)c1ccc(-c2ccc(/C=C(/Sc3n[nH]c(C)n3)C(=O)O)o2)cc1 do in these assays?
RGS4 block: inactive; MrgX1 ag: inactive; MrgX1 allo act: inactive; MrgX1 antagonist: -4.8*; RGS4 pot: inactive

Results for Cc1cc(C)cc(-n2c(C)cc(/C=N/NC(=O)c3cccc([N+](=O)[O-])c3C)c2C)c1 ?
RGS4 block: inactive; MrgX1 ag: inactive; MrgX1 allo act: inactive; MrgX1 antagonist: inactive; RGS4 pot: -7.3*

Results for CCOC(=O)C1CCCN(C(=O)CS(=O)(=O)Cc2ccccc2)C1 (stereo unspecified) ?
RGS4 block: inactive; MrgX1 ag: inactive; MrgX1 allo act: inactive; MrgX1 antagonist: inactive; RGS4 pot: inactive

Results for COCCN(C(=O)COC(=O)CCc1ccccc1OC)c1c(N)n(Cc2ccccc2)c(=O)[nH]c1=O ?
RGS4 block: inactive; MrgX1 ag: inactive; MrgX1 allo act: inactive; MrgX1 antagonist: -6*; RGS4 pot: inactive

Results for COc1ccccc1C(=O)COC(=O)c1cc([N+](=O)[O-])ccc1N1CCOCC1 ?
RGS4 block: inactive; MrgX1 ag: inactive; MrgX1 allo act: inactive; MrgX1 antagonist: inactive; RGS4 pot: inactive

What do the screens show for `Cc1ccc([N+](=O)[O-])c(OCCn2cnc3ccccc32)c1`?
RGS4 block: inactive; MrgX1 ag: inactive; MrgX1 allo act: 10*; MrgX1 antagonist: inactive; RGS4 pot: inactive

Results for Cc1ccc(OCC(=O)c2ccc(Cl)s2)c([N+](=O)[O-])n1 ?
RGS4 block: inactive; MrgX1 ag: inactive; MrgX1 allo act: inactive; MrgX1 antagonist: inactive; RGS4 pot: inactive

What do the screens show for `CCc1nnc(NC(=O)c2cc(-c3ccccn3)nc3ccc(Br)cc23)s1`?
RGS4 block: inactive; MrgX1 ag: inactive; MrgX1 allo act: inactive; MrgX1 antagonist: inactive; RGS4 pot: inactive

Results for Cc1onc(-c2cccc(Cl)c2Cl)c1C(=O)O/N=C(\N)c1ccc([N+](=O)[O-])o1 ?
RGS4 block: inactive; MrgX1 ag: inactive; MrgX1 allo act: inactive; MrgX1 antagonist: inactive; RGS4 pot: -8.7*

Results for O=C(CCNS(=O)(=O)/C=C/c1ccccc1)NCCc1c[nH]c2ccccc12 ?
RGS4 block: inactive; MrgX1 ag: inactive; MrgX1 allo act: inactive; MrgX1 antagonist: inactive; RGS4 pot: inactive

Results for CC12CC(NC(=O)N1c1cccc(C(=O)NCc3ccc4c(c3)OCO4)c1)c1cc(Cl)ccc1O2 (stereo unspecified) ?
RGS4 block: inactive; MrgX1 ag: inactive; MrgX1 allo act: inactive; MrgX1 antagonist: -7*; RGS4 pot: inactive

How did CCNC(=S)Nc1ccc(Cl)c([N+](=O)[O-])c1 do in these assays?
RGS4 block: inactive; MrgX1 ag: inactive; MrgX1 allo act: inactive; MrgX1 antagonist: -5.8*; RGS4 pot: inactive

Bioassay records from PubChem BioAssay.
